# TRPC4 agonist: TRPC4 (mouse) channel activation; B-score at 10 µM; Q9QUQ5; HEK293 TRPC4beta/mu-opioid, Fluo4 calcium fluorescence; stronger effect = higher value; hit rate 0.49% among 310,000;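 active = B-score above 5 SD of library B-scores, and initial fluorescence ratio not above library mean plus 5 SD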;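 also: positive B-score marks a calcium rise read as TRPC4 activation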
#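 Assay system: HEK293 cells stably co-expressing mouse TRPC4beta and mu-opioid receptor / Timing: Fluo4 dye loading 45 min at room temperature, 110 s recording / Signal: Fluo4 calcium-sensitive dye fluorescence, kinetic, 1 Hz baseline / Read-out: integrated baseline-normalised fluorescence ratio, converted to per-well B score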
# TRPC6 inhibitor: blocks the mouse TRPC6 cation channel; Q61143; HEK293-TRPC6, membrane potential dye, ACh-evoked depolarization; stronger effect = lower value; AID 2553; B-score at 10 µM; hit rate 1.1% among 310,000;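 active = B-score under library mean minus 3 SD, initial fluorescence not abnormally high, positive integrated signal ratio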;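 also: B-score derived from integrated fluorescence ratio over the kinetic read; more negative B-score means stronger inhibition of depolarization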
# Target sequence (Q61143 whole entry, looked up): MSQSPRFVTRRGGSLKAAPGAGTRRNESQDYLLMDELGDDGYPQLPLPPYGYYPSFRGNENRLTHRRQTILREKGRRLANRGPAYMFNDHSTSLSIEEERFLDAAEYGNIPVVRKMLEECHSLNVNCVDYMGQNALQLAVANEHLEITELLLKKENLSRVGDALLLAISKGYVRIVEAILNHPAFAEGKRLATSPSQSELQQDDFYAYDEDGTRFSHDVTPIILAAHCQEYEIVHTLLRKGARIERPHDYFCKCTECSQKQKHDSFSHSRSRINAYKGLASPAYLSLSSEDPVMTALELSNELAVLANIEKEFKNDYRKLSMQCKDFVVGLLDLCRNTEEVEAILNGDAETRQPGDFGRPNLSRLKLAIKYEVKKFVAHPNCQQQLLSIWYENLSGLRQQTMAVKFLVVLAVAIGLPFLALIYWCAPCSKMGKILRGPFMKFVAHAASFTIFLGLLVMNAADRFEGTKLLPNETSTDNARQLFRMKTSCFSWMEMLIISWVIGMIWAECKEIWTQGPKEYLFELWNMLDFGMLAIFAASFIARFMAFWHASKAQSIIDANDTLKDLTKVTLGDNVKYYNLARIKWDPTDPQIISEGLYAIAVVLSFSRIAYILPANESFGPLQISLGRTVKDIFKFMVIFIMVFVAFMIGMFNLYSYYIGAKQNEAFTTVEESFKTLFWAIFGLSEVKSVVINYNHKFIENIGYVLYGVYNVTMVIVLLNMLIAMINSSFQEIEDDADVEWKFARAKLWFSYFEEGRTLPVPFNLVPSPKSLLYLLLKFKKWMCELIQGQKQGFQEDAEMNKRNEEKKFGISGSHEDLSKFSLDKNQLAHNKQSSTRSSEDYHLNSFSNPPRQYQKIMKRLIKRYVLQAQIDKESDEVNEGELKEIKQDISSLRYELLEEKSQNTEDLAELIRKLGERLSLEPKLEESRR
# FID counter: fluorescent intercalator displacement, NS3 helicase counter-screen. inhibition, % at 7.9 µM. DNA fluorescent intercalator displacement, fluorescence. hit rate 0.17% among 290,000; in the data active = inhibition above about 37%;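 also: higher means more ethidium bromide displaced from hairpin DNA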
# TRPC4 PAM: TRPC4 (mouse) allosteric potentiation. B-score at 10 µM. hit rate 0.42% among 310,000. HEK293 TRPC4beta/mu-opioid, DAMGO EC20, Fluo-4 Ca2+ flux; stronger effect = higher value. AID 2227. Q9QUQ5;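 active = B-score of calcium response area above 5 SD of library B-scores, with initial fluorescence ratio within 5 SD of library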
# TRPC6 activator: activators of mouse TRPC6 channel; HEK293-TRPC6 membrane potential dye fluorescence; stronger effect = higher value; AID 2550; Q61143; B-score at 10 µM; hit rate 0.13% among 310,000;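 active = B-score of the integrated fluorescence ratio above library mean plus 3 SD, and starting fluorescence ratio within library mean plus 5 SD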;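 also: higher score means more depolarization so channel activation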
# TRPC4 block: blocks the mouse TRPC4 cation channel; Q9QUQ5; HEK293 TRPC4beta/mu-opioid, DAMGO-evoked Fluo4 calcium flux; stronger effect = lower value; B-score at 10 µM; hit rate 0.39% among 300,000; AID 2247;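 active = B-score over 3 SD under the library average, no early fluorescence shift, positive overall ratio signal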
#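 Assay system: HEK293 cells with stable TRPC4beta plus mu-opioid receptor expression; Probe or stimulus: DAMGO in two steps, submaximal then maximal; Dosing: single-point compound dosing; Measured by: Fluo4 calcium-dye fluorescence, kinetic read; Read-out basis: B score from integrated Fluo4 fluorescence ratio.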
# TRPC4 sel inh 2: second selectivity test of TRPC6 inhibitors: effect on mouse TRPC4. inhibition, % at 10 µM. AID 2776. hit rate 42% among 920. shares compounds with TRPC6 inhibitor. HEK293 TRPC4/MOR, membrane potential dye fluorescence; channel activated by saturating DAMGO dose;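 active = compounds whose fluorescence signal differed from control wells by over 3 SD, either direction, in both duplicate plates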
# TRPC4 spec: selectivity of TRPC6 inhibitors: effect on mouse TRPC4 | shares compounds with TRPC6 inhibitor | HEK293 TRPC4/mu-opioid, membrane potential fluorescence | activity change, negative = inhibition, % at 10 µM | hit rate 61% among 920 | AID 2777;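 active = rise or fall in signal beyond 3 SD of buffer-only wells in both replicate plates, either sign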;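 also: integrated kinetic ratio of fluorescence range over baseline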
# HEK293 MPD ctr 2-1: second check of TRPC6 inhibitor effects in parental HEK293 cells. shares compounds with TRPC6 inhibitor. parental HEK293 membrane potential dye fluorescence; maximal acetylcholine challenge after compound addition. signal change vs control, % at 10 µM. hit rate 31% among 920. AID 2779;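 active = membrane potential signal moving either way by over 3 SD of the maximum-effect control, in both duplicate plates, meaning non-specific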
# HEK293 MPD ctr-1: checks TRPC6 inhibitor effects in parental HEK293 cells | hit rate 60% among 920 | shares compounds with TRPC6 inhibitor | membrane potential signal change, % at 10 µM | parental HEK293 membrane potential dye fluorescence;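 active = membrane potential signal shifting up or down by more than 3 SD of buffer-only wells, on both duplicate plates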
# HEK293 MPD ctr-2: parental HEK293 nonspecific activity of TRPC6 modulators. shares compounds with TRPC6 inhibitor. AID 488924. membrane potential signal change, % at 10 µM. membrane potential dye fluorescence. hit rate 51% among 2,400;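 active = membrane potential signal moves up or down beyond 5 SD from buffer-only wells, on both duplicate plates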
# HEK293 MPD ctr 2-2: parental HEK293 nonspecific activity of TRPC6 modulators, second screen; shares compounds with TRPC6 inhibitor; membrane potential dye fluorescence; after compound, maximal acetylcholine stimulation; inhibition, % at 10 µM; hit rate 14% among 2,400;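 active = membrane potential signal drops by more than 5 SD from the mean control signal, in both duplicate plates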
# TRPC4 ctr mod: mouse TRPC4 off-target activity of TRPC6 modulators; shares compounds with TRPC6 inhibitor; HEK293 TRPC4/mu-opioid, membrane potential fluorescence; percent change from control (negative = decrease, positive = increase), % at 10 µM; hit rate 69% among 2,400; AID 488927;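 active = membrane potential signal moved up or down beyond 5 SD of buffer control wells, in both duplicate plates, actives on both sides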
# TRPC4/MOR inh 2: second selectivity test of TRPC6 modulators against mouse TRPC4; hit rate 55% among 2,400; inhibition, % at 10 µM; shares compounds with TRPC6 inhibitor; HEK293 TRPC4/mu-opioid, membrane potential dye fluorescence; stimulated with maximal-effect DAMGO;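 active = drop in membrane potential signal beyond 5 SD of the control wells in both duplicate plates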;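 also: TRPC4 counter screen for TRPC6 hits run under conditions tuned for TRPC6 not TRPC4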
# TRPC6 block conf: confirmation of mouse TRPC6 inhibitors | shares compounds with TRPC6 inhibitor | HEK293-TRPC6, membrane potential dye, ACh-evoked depolarization | inhibition, % at 10 µM | hit rate 43% among 3,300 | AID 488960;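 active = fluorescence ratio falls more than 5 SD below the full-stimulation control mean, in both duplicate runs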;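 also: integrated fluorescence ratio of peak minus minimum over baseline after agonist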
# TRPC6 act conf: confirmation of mouse TRPC6 activators; shares compounds with TRPC6 inhibitor; hit rate 11% among 2,800; HEK293-TRPC6 membrane potential dye fluorescence, FDSS; AID 488961; activation, % at 10 µM;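 active = ratio signal rise beyond 5 SD above unstimulated control wells' mean, seen in both duplicate runs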
# Hits are given with their value; – = inactive; · = no result shown. Hits are enriched below; roughly 2.3% of the tested compounds scored in any of these assays.
SMILES,TRPC4 agonist,TRPC6 inhibitor,FID counter,TRPC4 PAM,TRPC6 activator,TRPC4 block,HEK293 MPD ctr-2,HEK293 MPD ctr 2-2,TRPC4 ctr mod,TRPC4/MOR inh 2,TRPC6 block conf,TRPC6 act conf,others
CCC(CC)COC(=O)C(C#N)c1nc2ccccc2nc1N1CCN(CC)CC1 (configuration not stated),–,-9.8,–,–,–,–,·,·,·,·,63%,–,TRPC4 sel inh 2=50%;TRPC4 spec=–;HEK293 MPD ctr 2-1=–;HEK293 MPD ctr-1=–
CCCCn1c2ccc(F)cc2c2nnc(SCCN3CCCCC3)nc21,–,-5.6,–,–,–,–,-74%,–,-19%,38%,–,–,
CCOc1cc(N(CC)CC)ccc1/C=C(/C#N)c1nc2ccccc2[nH]1,126,–,–,–,16,–,295%,–,46%,–,–,48%,
CC(C)Oc1ccc(CSC(=N)N)cc1,–,–,–,–,–,–,·,·,·,·,·,·,
Cc1cc(C)n(-c2nc(NCCCN(C)C)c3c4c(sc3n2)COC(C)(C)C4)n1,–,-7.6,–,–,–,–,·,·,·,·,–,–,TRPC4 sel inh 2=–;TRPC4 spec=-11%;HEK293 MPD ctr 2-1=–;HEK293 MPD ctr-1=-188%
Brc1cc2c(cc1CN1CCc3ccccc3C1)OCO2,–,-7.3,–,–,–,–,·,·,·,·,–,–,TRPC4 sel inh 2=–;TRPC4 spec=–;HEK293 MPD ctr 2-1=–;HEK293 MPD ctr-1=–
O=C(Nc1cccc(OC(=O)c2ccc(Br)o2)c1)c1ccccc1,–,–,–,–,–,–,·,·,·,·,·,·,
COc1ccc(CN(C(=O)CN2C(=O)COc3ccccc32)C2CCCC2)c(OC)c1,–,–,–,–,11.8,–,319.0%,–,–,–,–,–,
COc1ccc(-c2csc(N(CCCN(C)C)C(=O)c3ccccc3F)n2)cc1,–,-6.5,–,–,–,–,–,–,–,85%,51%,–,
CCN(CC)CCNc1ccnc2cc(Cl)ccc12,–,-12,48,–,–,–,-333%,70%,-50%,71%,73%,–,
O=C1c2cccc3cccc(c23)C(=O)N1CCCN1CCN(c2ccc(F)cc2)CC1,–,-7.1,–,–,–,–,–,–,-12%,66%,–,–,
COc1ccc(C(=O)C2CCCN(Cc3cccn3-c3ccccn3)C2)cc1F (configuration not stated),–,-12,–,–,–,–,·,·,·,·,107%,–,TRPC4 sel inh 2=16%;TRPC4 spec=–;HEK293 MPD ctr 2-1=21%;HEK293 MPD ctr-1=-0.1%
O=C(c1ccccc1)N1CCN(C2C3CC4CC(C3)CC2C4)CC1 (configuration not stated),–,-9.6,–,–,–,–,·,·,·,·,–,·,TRPC4 sel inh 2=–;TRPC4 spec=2.6%;HEK293 MPD ctr 2-1=–;HEK293 MPD ctr-1=6.7%
Cc1nc(-c2ccc([N+](=O)[O-])cc2)nc2[nH]ccc(=O)c12,–,–,–,–,–,–,·,·,·,·,·,·,
COc1ccc2nc(C)cc(Nc3ccc(N4CCOCC4)cc3)c2c1,–,–,–,–,–,–,·,·,·,·,·,·,
CC(=O)c1ccccc1NC(=O)COC(=O)/C=C/c1ccc(OC(F)F)cc1,–,–,·,–,–,–,·,·,·,·,·,·,
C=CCn1c(/N=C/c2ccc(N(C)C)cc2)nc2ccccc21,86,-6.6,–,10,22,–,890%,–,68%,76%,82%,262%,
O=C(NCCCN1CCOCC1)c1ccc2c(c1)N(Cc1ccc(Cl)cc1)C(=O)c1ccccc1S2=O (configuration not stated),–,–,–,–,–,–,·,·,·,·,·,·,
CC(C)CNS(=O)(=O)c1ccc(S(=O)(=O)N2CCN(C3CCCC3)CC2)cc1,–,–,–,–,–,–,·,·,·,·,·,·,
Cc1cc(C(=O)NCCN2CCN(c3cccc(Cl)c3)CC2)n(-c2ccccc2)n1,·,·,–,·,·,·,·,·,·,·,·,·,
O=[N+]([O-])c1cccc(CNC2CCCCCC2)c1,–,–,–,–,–,–,·,·,·,·,·,·,
CC(C)(C)c1ccc(Cn2c(=N)n(CC(O)c3ccco3)c3ccccc32)cc1 (configuration not stated),–,-7.3,–,–,–,–,·,·,·,·,66.7%,–,TRPC4 sel inh 2=37.0%;TRPC4 spec=11.0%;HEK293 MPD ctr 2-1=–;HEK293 MPD ctr-1=8.7%
CCn1c(/N=C/c2c[nH]c3ccccc23)nc2ccccc21,–,-8.1,–,–,–,–,·,·,·,·,53%,–,TRPC4 sel inh 2=75%;TRPC4 spec=-9.7%;HEK293 MPD ctr 2-1=–;HEK293 MPD ctr-1=-165%
COc1ccc(CC(=O)NC2CC(C)(C)NC(C)(C)C2)cc1OC,–,–,–,–,–,–,·,·,·,·,·,·,
Cc1cc(CSC(=N)N)c(CSC(=N)N)cc1C,130,-6.8,–,–,–,–,-264%,58%,-36%,–,47%,–,
SMILES,TRPC4 agonist,TRPC6 inhibitor,FID counter,TRPC4 PAM,TRPC6 activator,TRPC4 block,HEK293 MPD ctr-2,HEK293 MPD ctr 2-2,TRPC4 ctr mod,TRPC4/MOR inh 2,TRPC6 block conf,TRPC6 act conf,others
Cc1cc(C)c(OCCCCN2CCNCC2)c(C)c1,–,-5.72,–,–,–,–,–,–,–,54.0%,43.5%,·,
Cc1cc(C)nc(/N=C(\N)N(Cc2ccccc2)Cc2ccccc2)n1,–,-7.5,–,–,–,-7,·,·,·,·,–,–,TRPC4 sel inh 2=40%;TRPC4 spec=37%;HEK293 MPD ctr 2-1=–;HEK293 MPD ctr-1=3.8%
CCN(c1ccccc1)S(=O)(=O)c1cccc(C(=O)N2CCN(S(=O)(=O)c3ccccc3)CC2)c1,–,-11,–,–,–,–,·,·,·,·,–,·,TRPC4 sel inh 2=–;TRPC4 spec=–;HEK293 MPD ctr 2-1=–;HEK293 MPD ctr-1=–
O=P(c1ccccc1)(c1ccccc1)C(O)c1ccc(Br)cc1 (configuration not stated),–,–,–,–,–,–,·,·,·,·,·,·,
COc1cc2c(cc1OC)C(C)N(CCN1C(=O)c3ccccc3C1=O)CC2 (configuration not stated),–,–,–,–,–,–,·,·,·,·,·,·,
Cc1ccc(S(=O)(=O)N2CCN(C(=O)CC(C)n3nc(C)c(Cl)c3C)CC2)cc1 (configuration not stated),–,–,–,–,–,–,·,·,·,·,·,·,

# Assay outcomes (PubChem BioAssay)
